The target in the assay is Diacylglycerol lipase-alpha (Mus musculus) (UniProt Q6WQJ1). The assay is described as follows: mouse DAGLa inhibition, late-stage follow-up, selectivity assay for DAGLb inhibitor project, biochemical, gel-based competitive ABPP, recombinant, fluorescence (AID 602403). Conditions: HEK293T membrane mouse DAGLa, at 0.4 µM, active compounds read high. A digest of the protocol:
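Test system: Membrane proteome of 293T HEK cells transiently overexpressing mouse DAGLa | Buffer or medium: DPBS | Also added: HT-01 probe, 1 µM | Schedule: Compound pre-incubation 30 min, probe labeling 30 min, both 37 °C | Detection: SDS-PAGE separation with in-gel fluorescence imaging of bands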

Unmarked numbers belong to inactive results.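 The calls were made as follows: active = inhibition of the enzyme-probe labelling of at least 50% at one fixed dose; inactive = inhibition below 50%.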

What is called inhibition is the relative decrease from the control value, in per cent.

Chain of Diacylglycerol lipase-alpha (Mus musculus) (Q6WQJ1 whole entry, looked up): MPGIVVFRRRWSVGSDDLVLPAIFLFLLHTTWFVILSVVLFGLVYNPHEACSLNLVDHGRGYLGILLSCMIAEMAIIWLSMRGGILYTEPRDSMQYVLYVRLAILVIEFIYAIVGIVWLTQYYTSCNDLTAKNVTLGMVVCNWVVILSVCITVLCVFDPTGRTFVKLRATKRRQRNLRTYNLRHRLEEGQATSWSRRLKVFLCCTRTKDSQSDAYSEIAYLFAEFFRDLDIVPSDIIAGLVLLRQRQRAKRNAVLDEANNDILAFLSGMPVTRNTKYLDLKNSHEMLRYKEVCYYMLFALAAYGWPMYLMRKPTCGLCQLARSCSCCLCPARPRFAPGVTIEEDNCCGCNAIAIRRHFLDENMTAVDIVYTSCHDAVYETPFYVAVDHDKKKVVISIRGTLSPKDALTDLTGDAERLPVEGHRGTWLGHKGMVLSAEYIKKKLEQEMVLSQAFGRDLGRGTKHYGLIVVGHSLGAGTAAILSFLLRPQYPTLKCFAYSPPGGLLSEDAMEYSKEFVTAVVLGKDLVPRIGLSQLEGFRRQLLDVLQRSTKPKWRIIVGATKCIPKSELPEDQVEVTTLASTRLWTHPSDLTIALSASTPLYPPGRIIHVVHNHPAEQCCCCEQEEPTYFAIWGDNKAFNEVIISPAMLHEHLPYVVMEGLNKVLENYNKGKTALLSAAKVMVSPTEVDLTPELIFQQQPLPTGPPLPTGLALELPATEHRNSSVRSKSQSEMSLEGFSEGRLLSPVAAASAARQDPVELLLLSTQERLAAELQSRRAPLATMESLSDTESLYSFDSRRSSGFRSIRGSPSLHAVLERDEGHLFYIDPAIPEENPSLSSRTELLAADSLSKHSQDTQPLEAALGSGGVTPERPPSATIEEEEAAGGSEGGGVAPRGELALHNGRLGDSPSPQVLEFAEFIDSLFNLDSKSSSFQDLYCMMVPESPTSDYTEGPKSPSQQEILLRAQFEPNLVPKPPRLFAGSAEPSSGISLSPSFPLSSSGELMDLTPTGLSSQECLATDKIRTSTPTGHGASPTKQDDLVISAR

`O=C(N1CCCCC1Cc1ccccc1)n1cc(-c2ccc(-c3ccccc3)cc2)nn1` (stereo unspecified): the inhibition is 40%.

These data come from PubChem BioAssay AID602403 (The Scripps Research Institute Molecular Screening Center, 2012).
